Laboratory results: ChEMBL document CHEMBL4765413, “Discovery of novel anti-angiogenesis agents. Part 11: Development of PROTACs based on active molecules with potency of promoting vascular normalization” (Eur J Med Chem, 2020)
One block for each compound: values may come before it.

Legend:
[1] = biological target: Vascular endothelial growth factor receptor 2 (Homo sapiens, UniProt P35968); test: Inhibition of recombinant human N-terminal GST-tagged VEGFR2 (789 to end residues) expressed in baculovirus infected Sf9 insect cells using Poly (4:1 Glu, Tyr) as substrate incubated for 1 hr by ADP-Glo luminescent assay
Chain of Vascular endothelial growth factor receptor 2 (P35968 whole entry): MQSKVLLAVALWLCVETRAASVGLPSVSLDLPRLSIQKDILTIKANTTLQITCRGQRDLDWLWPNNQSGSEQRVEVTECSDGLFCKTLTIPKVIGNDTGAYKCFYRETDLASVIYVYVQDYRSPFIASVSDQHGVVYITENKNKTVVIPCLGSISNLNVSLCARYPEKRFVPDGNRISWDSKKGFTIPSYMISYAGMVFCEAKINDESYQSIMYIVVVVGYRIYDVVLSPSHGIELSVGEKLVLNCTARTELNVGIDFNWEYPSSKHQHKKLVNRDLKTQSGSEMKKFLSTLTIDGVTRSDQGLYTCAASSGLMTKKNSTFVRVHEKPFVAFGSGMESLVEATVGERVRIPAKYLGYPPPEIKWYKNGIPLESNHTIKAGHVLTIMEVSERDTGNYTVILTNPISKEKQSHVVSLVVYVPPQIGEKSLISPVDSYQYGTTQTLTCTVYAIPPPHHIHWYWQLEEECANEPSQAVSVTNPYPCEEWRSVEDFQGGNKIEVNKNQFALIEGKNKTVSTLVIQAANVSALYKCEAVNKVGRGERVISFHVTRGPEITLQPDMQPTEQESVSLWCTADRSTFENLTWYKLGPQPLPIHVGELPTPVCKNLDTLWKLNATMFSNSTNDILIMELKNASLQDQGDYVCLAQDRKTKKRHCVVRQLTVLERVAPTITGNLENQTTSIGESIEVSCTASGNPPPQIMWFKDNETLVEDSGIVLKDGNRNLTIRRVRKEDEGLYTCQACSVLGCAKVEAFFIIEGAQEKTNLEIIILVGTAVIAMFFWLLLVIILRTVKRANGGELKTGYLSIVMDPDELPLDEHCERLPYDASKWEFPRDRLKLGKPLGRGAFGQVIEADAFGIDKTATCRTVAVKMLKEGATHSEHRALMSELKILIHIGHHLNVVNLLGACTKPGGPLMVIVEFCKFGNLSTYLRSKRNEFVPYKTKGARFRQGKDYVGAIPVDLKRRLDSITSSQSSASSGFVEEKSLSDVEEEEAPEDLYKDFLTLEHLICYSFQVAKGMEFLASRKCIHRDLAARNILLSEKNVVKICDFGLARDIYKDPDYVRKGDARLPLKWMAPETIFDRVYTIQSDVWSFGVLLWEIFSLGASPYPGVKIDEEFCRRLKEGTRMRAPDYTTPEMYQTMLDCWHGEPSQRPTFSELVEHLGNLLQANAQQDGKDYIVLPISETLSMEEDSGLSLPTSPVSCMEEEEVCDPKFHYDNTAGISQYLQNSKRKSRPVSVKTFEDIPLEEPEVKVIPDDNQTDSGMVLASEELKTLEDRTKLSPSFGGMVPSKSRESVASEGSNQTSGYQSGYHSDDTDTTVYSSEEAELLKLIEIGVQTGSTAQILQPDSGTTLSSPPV

EA.hy 926 [2] = test: Antiangiogenic activity in human EA.hy 926 cells measured after 24 hrs by MTT assay; conditions: EA.hy 926, 24 h
HEK293 = test: Cytotoxicity against HEK293 cells measured after 24 hrs by MTT assay; type: cell-based; conditions: human, hek293, 24 h
[3] = biological target: T1, von Hippel-Lindau disease tumor suppressor/Vascular endothelial growth factor receptor 2 (Homo sapiens) (UniProt P35968+P40337); test: Protac activity at VHL/VEGFR2 in human EA.hy 926 cells assessed as induction of VEGFR2 degradation at 40 uM measured after 24 to 48 hrs by Western blot analysis relative to control; type: cell-based; conditions: time 24-48 hrs
T1 sequence (P35968 20-1356 limits assumed): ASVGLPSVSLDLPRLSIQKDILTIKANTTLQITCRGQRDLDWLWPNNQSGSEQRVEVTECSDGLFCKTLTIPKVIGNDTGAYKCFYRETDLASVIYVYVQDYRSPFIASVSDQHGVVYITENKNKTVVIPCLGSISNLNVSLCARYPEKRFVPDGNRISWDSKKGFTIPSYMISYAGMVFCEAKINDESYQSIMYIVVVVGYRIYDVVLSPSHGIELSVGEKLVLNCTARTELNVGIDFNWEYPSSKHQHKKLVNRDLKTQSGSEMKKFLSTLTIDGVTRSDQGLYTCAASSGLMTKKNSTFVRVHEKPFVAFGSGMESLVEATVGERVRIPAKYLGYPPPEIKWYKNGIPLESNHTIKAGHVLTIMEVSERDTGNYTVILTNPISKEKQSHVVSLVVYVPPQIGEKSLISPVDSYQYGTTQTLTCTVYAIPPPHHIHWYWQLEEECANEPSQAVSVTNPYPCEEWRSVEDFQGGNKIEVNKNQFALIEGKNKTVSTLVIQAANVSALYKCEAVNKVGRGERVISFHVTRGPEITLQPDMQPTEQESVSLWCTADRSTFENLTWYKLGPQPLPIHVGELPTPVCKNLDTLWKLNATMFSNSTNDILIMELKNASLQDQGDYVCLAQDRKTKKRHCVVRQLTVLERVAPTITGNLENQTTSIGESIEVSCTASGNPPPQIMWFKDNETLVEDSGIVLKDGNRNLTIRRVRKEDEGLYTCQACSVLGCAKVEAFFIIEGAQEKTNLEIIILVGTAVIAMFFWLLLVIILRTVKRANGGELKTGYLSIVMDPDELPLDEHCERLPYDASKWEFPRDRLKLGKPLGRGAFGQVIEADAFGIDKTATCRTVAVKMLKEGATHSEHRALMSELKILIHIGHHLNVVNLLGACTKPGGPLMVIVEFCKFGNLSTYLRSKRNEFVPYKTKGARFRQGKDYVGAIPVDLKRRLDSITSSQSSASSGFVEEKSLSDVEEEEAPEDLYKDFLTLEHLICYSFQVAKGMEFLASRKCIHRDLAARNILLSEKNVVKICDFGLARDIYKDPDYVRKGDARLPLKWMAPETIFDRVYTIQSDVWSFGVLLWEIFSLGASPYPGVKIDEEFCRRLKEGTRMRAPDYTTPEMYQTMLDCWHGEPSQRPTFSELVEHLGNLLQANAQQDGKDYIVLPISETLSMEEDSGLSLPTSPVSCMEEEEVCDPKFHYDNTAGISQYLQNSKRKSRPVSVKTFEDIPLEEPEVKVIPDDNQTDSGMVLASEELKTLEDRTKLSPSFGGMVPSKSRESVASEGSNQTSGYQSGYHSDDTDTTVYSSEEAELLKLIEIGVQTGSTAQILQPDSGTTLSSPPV
T1 sequence (P40337 whole entry partner): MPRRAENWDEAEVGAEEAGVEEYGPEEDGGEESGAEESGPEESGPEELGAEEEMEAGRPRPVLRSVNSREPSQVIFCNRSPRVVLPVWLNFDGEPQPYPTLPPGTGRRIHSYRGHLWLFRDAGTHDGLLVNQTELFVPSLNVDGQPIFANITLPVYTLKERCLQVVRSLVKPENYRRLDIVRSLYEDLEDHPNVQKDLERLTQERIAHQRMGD
Outline: (§1)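 EA.hy926 cells were exposed to DMSO vehicle or test compound, then lysed in SDS sample buffer and normalized by BCA protein assay. Equal protein amounts were run on SDS-PAGE and transferred to PVDF. Membranes were blocked in 5% milk/TBS-Tween and probed with anti-VEGFR-2 (1:500), with GAPDH (1:10000) as loading control. Detection used HRP secondary and ECL, with densitometric quantification.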

[4] = biological target: T1, von Hippel-Lindau disease tumor suppressor/Vascular endothelial growth factor receptor 2 (Homo sapiens); test: Protac activity at VHL/VEGFR2 in human EA.hy 926 cells assessed as induction of VEGFR2 degradation measured after 24 to 72 hrs by Western blot analysis; type: cell-based; conditions: time 24-72 hrs; outline: as §1
EA.hy 926 [5] = test: Cell cycle arrest in human EA.hy 926 cells assessed as accumulation at G1 phase at 0.1 uM measured after 72 hrs by propidium iodide staining based flow cytometry (reference value: 59.78%); type: functional
EA.hy 926 [6] = test: Cell cycle arrest in human EA.hy 926 cells assessed as accumulation at G2 phase at 0.1 uM measured after 72 hrs by propidium iodide staining based flow cytometry (reference value: 25.83%); type: functional
EA.hy 926 [7] = test: Cell cycle arrest in human EA.hy 926 cells assessed as accumulation at S phase at 0.1 uM measured after 72 hrs by propidium iodide staining based flow cytometry (reference value: 14.39%); type: functional
EA.hy 926 [8] = test: Cell cycle arrest in human EA.hy 926 cells assessed as accumulation at G1 phase at 1 uM measured after 72 hrs by propidium iodide staining based flow cytometry (reference value: 59.78%); type: functional
EA.hy 926 [9] = test: Cell cycle arrest in human EA.hy 926 cells assessed as accumulation at G2 phase at 1 uM measured after 72 hrs by propidium iodide staining based flow cytometry (reference value: 25.83%); type: functional
EA.hy 926 [10] = test: Cell cycle arrest in human EA.hy 926 cells assessed as accumulation at S phase at 1 uM measured after 72 hrs by propidium iodide staining based flow cytometry (reference value: 14.39%); type: functional
EA.hy 926 [11] = test: Cell cycle arrest in human EA.hy 926 cells assessed as accumulation at G1 phase at 10 uM measured after 72 hrs by propidium iodide staining based flow cytometry (reference value: 59.78%); type: functional
EA.hy 926 [12] = test: Cell cycle arrest in human EA.hy 926 cells assessed as accumulation at G2 phase at 10 uM measured after 72 hrs by propidium iodide staining based flow cytometry (reference value: 25.83%); type: functional
EA.hy 926 [13] = test: Cell cycle arrest in human EA.hy 926 cells assessed as accumulation at S phase at 10 uM measured after 72 hrs by propidium iodide staining based flow cytometry (reference value: 14.39%); type: functional
EA.hy 926 [14] = test: Cell cycle arrest in human EA.hy 926 cells assessed as accumulation at G1 phase at 20 uM measured after 72 hrs by propidium iodide staining based flow cytometry (reference value: 59.78%); type: functional
EA.hy 926 [15] = test: Cell cycle arrest in human EA.hy 926 cells assessed as accumulation at G2 phase at 20 uM measured after 72 hrs by propidium iodide staining based flow cytometry (reference value: 25.83%); type: functional
EA.hy 926 [16] = test: Cell cycle arrest in human EA.hy 926 cells assessed as accumulation at S phase at 20 uM measured after 72 hrs by propidium iodide staining based flow cytometry (reference value: 14.39%); type: functional
EA.hy 926 [17] = test: Cell cycle arrest in human EA.hy 926 cells assessed as accumulation at G1 phase at 40 uM measured after 72 hrs by propidium iodide staining based flow cytometry (reference value: 59.78%); type: functional
EA.hy 926 [18] = test: Cell cycle arrest in human EA.hy 926 cells assessed as accumulation at G2 phase at 40 uM measured after 72 hrs by propidium iodide staining based flow cytometry (reference value: 25.83%); type: functional
EA.hy 926 [19] = test: Cell cycle arrest in human EA.hy 926 cells assessed as accumulation at S phase at 40 uM measured after 72 hrs by propidium iodide staining based flow cytometry (reference value: 14.39%); type: functional
EA.hy 926 [20] = test: Induction of apoptosis in human EA.hy 926 cells measured after 72 hrs by Annexin V-FITC/propidium iodide staining based flow cytometry; type: functional, cell-based
EA.hy 926 [21] = test: Induction of apoptosis in human EA.hy 926 cells assessed as viable cells at 0.1 uM measured after 72 hrs by Annexin V-FITC/propidium iodide staining based flow cytometry (reference value: 88.6%); type: functional; conditions: read-out: Activity
EA.hy 926 [22] = test: Induction of apoptosis in human EA.hy 926 cells assessed as early apoptotic cells at 0.1 uM measured after 72 hrs by Annexin V-FITC/propidium iodide staining based flow cytometry (reference value: 3.4%); type: functional
EA.hy 926 [23] = test: Induction of apoptosis in human EA.hy 926 cells assessed as necrotic cells at 0.1 uM measured after 72 hrs by Annexin V-FITC/propidium iodide staining based flow cytometry (reference value: 2.65%); type: functional
EA.hy 926 [24] = test: Induction of apoptosis in human EA.hy 926 cells assessed as viable cells at 1 uM measured after 72 hrs by Annexin V-FITC/propidium iodide staining based flow cytometry (reference value: 88.6%); type: functional; conditions: read-out: Activity
EA.hy 926 [25] = test: Induction of apoptosis in human EA.hy 926 cells assessed as early apoptotic cells at 1 uM measured after 72 hrs by Annexin V-FITC/propidium iodide staining based flow cytometry (reference value: 3.4%); type: functional
EA.hy 926 [26] = test: Induction of apoptosis in human EA.hy 926 cells assessed as necrotic cells at 1 uM measured after 72 hrs by Annexin V-FITC/propidium iodide staining based flow cytometry (reference value: 2.65%); type: functional
EA.hy 926 [27] = test: Induction of apoptosis in human EA.hy 926 cells assessed as viable cells at 10 uM measured after 72 hrs by Annexin V-FITC/propidium iodide staining based flow cytometry (reference value: 88.6%); type: functional; conditions: read-out: Activity
EA.hy 926 [28] = test: Induction of apoptosis in human EA.hy 926 cells assessed as early apoptotic cells at 10 uM measured after 72 hrs by Annexin V-FITC/propidium iodide staining based flow cytometry (reference value: 3.4%); type: functional
EA.hy 926 [29] = test: Induction of apoptosis in human EA.hy 926 cells assessed as necrotic cells at 10 uM measured after 72 hrs by Annexin V-FITC/propidium iodide staining based flow cytometry (reference value: 2.65%); type: functional
EA.hy 926 [30] = test: Induction of apoptosis in human EA.hy 926 cells assessed as viable cells at 20 uM measured after 72 hrs by Annexin V-FITC/propidium iodide staining based flow cytometry (reference value: 88.6%); type: functional; conditions: read-out: Activity
EA.hy 926 [31] = test: Induction of apoptosis in human EA.hy 926 cells assessed as early apoptotic cells at 20 uM measured after 72 hrs by Annexin V-FITC/propidium iodide staining based flow cytometry (reference value: 3.4%); type: functional
EA.hy 926 [32] = test: Induction of apoptosis in human EA.hy 926 cells assessed as necrotic cells at 20 uM measured after 72 hrs by Annexin V-FITC/propidium iodide staining based flow cytometry (reference value: 2.65%); type: functional
EA.hy 926 [33] = test: Induction of apoptosis in human EA.hy 926 cells assessed as viable cells at 40 uM measured after 72 hrs by Annexin V-FITC/propidium iodide staining based flow cytometry (reference value: 88.6%); type: functional; conditions: read-out: Activity
EA.hy 926 [34] = test: Induction of apoptosis in human EA.hy 926 cells assessed as early apoptotic cells at 40 uM measured after 72 hrs by Annexin V-FITC/propidium iodide staining based flow cytometry (reference value: 3.4%); type: functional
EA.hy 926 [35] = test: Induction of apoptosis in human EA.hy 926 cells assessed as necrotic cells at 40 uM measured after 72 hrs by Annexin V-FITC/propidium iodide staining based flow cytometry (reference value: 2.65%); type: functional
EA.hy 926 [36] = test: Induction of apoptosis in human EA.hy 926 cells assessed as late apoptotic cells at 1 uM measured after 72 hrs by Annexin V-FITC/propidium iodide staining based flow cytometry (reference value: 5.34%)
EA.hy 926 [37] = test: Induction of apoptosis in human EA.hy 926 cells assessed as late apoptotic cells at 10 uM measured after 72 hrs by Annexin V-FITC/propidium iodide staining based flow cytometry (reference value: 5.34%)
EA.hy 926 [38] = test: Induction of apoptosis in human EA.hy 926 cells assessed as late apoptotic cells at 20 uM measured after 72 hrs by Annexin V-FITC/propidium iodide staining based flow cytometry (reference value: 5.34%)
EA.hy 926 [39] = test: Induction of apoptosis in human EA.hy 926 cells assessed as late apoptotic cells at 40 uM measured after 72 hrs by Annexin V-FITC/propidium iodide staining based flow cytometry (reference value: 5.34%)
EA.hy 926 [40] = test: Induction of apoptosis in human EA.hy 926 cells assessed as late apoptotic cells at 0.1 uM measured after 72 hrs by Annexin V-FITC/propidium iodide staining based flow cytometry (reference value: 5.34%)

IC50 [1]: > 1 µM
SMILES: Cc1ncsc1-c1ccc(CNC(=O)[C@@H]2C[C@@H](O)CN2C(=O)[C@@H](NC(=O)CCCCCC(=O)n2nc(N)c3c(-c4cccc(NC(=O)Nc5cccc(C(C)C)c5)c4)cccc32)C(C)(C)C)cc1
IC50 (EA.hy 926 [2]): > 100 µM | Activity (HEK293): Non-Toxic

IC50 [1]: 0.209 µM | Activity [3]: 60% | Activity [4]: Dose-dependent effect
SMILES: Cc1ccc(F)c(NC(=O)Nc2ccc(-c3cccc4c3c(N)nn4C(=O)CCCCCCCCCCC(=O)N[C@H](C(=O)N3C[C@H](O)C[C@H]3C(=O)NCc3ccc(-c4scnc4C)cc3)C(C)(C)C)cc2)c1
IC50 (EA.hy 926 [2]): 38.6 µM | Activity (HEK293): Non-Toxic | Activity (EA.hy 926 [5]): 58.89% | Activity (EA.hy 926 [6]): 23.48% | Activity (EA.hy 926 [7]): 17.63% | Activity (EA.hy 926 [8]): 59.22% | Activity (EA.hy 926 [9]): 25.79% | Activity (EA.hy 926 [10]): 14.99% | Activity (EA.hy 926 [11]): 60.14% | Activity (EA.hy 926 [12]): 24.49% | Activity (EA.hy 926 [13]): 15.36% | Activity (EA.hy 926 [14]): 40.7% | Activity (EA.hy 926 [15]): 24.92% | Activity (EA.hy 926 [16]): 34.38% | Activity (EA.hy 926 [17]): 25.98% | Activity (EA.hy 926 [18]): 30.4% | Activity (EA.hy 926 [19]): 43.62% | Activity (EA.hy 926 [20]): Dose-dependent effect | viability at 0.1 µM (EA.hy 926 [21]): 86.7% | Activity (EA.hy 926 [22]): 4.21% | Activity (EA.hy 926 [23]): 2.16% | viability at 1 µM (EA.hy 926 [24]): 81.6% | Activity (EA.hy 926 [25]): 5.96% | Activity (EA.hy 926 [26]): 4.12% | viability at 10 µM (EA.hy 926 [27]): 70.2% | Activity (EA.hy 926 [28]): 12.1% | Activity (EA.hy 926 [29]): 2.15% | viability at 20 µM (EA.hy 926 [30]): 31.5% | Activity (EA.hy 926 [31]): 18.2% | Activity (EA.hy 926 [32]): 1.72% | viability at 40 µM (EA.hy 926 [33]): 8.82% | Activity (EA.hy 926 [34]): 26.4% | Activity (EA.hy 926 [35]): 0.59% | late apoptotic cells % (EA.hy 926 [36]): 8.32% | late apoptotic cells % (EA.hy 926 [37]): 15.6% | late apoptotic cells % (EA.hy 926 [38]): 48.7% | late apoptotic cells % (EA.hy 926 [39]): 64.2% | late apoptotic cells % (EA.hy 926 [40]): 6.94%

SMILES: CC(C)c1cccc(NC(=O)Nc2cccc(-c3cccc4[nH]nc(N)c34)c2)c1
IC50 (EA.hy 926 [2]): 51.6 µM

IC50 [1]: 0.0804 µM
SMILES: Cc1ccc(F)c(NC(=O)Nc2ccc(-c3cccc4c3c(N)nn4C(=O)CCCCCCCCCCCCCCC(=O)N[C@H](C(=O)N3C[C@H](O)C[C@H]3C(=O)NCc3ccc(-c4scnc4C)cc3)C(C)(C)C)cc2)c1
Activity (HEK293): Non-Toxic
